{"source": "ChEMBL document CHEMBL3407462", "about": "“Further insights into the SAR of α-substituted cyclopropylamine derivatives as inhibitors of histone demethylase KDM1A” (Eur J Med Chem, 2015)", "note": "Active and inactive are the calls of the source. No cut-off for these calls is given here.", "data": [{"molecular_target": "LSD1/CoREST complex (Homo sapiens, UniProt O60341)", "assay": "Inhibition of human recombinant KDM1A/CoREST complex expressed in Escherichia coli using mono-methylated H3-K4 peptide containing 21 amino acids as substrate preincubated for 15 mins followed by substrate addition measured for 12 mins by fluorescence assay", "outline": "(§1)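 KDM1A/CoREST co-purified from E. coli as separate proteins; 20 nM complex preincubated 15 min at RT with inhibitor, 50 µM Amplex UltraRed and 0.023 µM HRP in 50 mM Tris-HCl pH 8.0, 0.05 mg/ml BSA. Reaction started with 4.5 µM H3K4me1 21-mer peptide. H2O2 release read by fluorescence (ex 510/em 595 nm) for 12 min, aerobic. Tested twice in duplicate; IC50 reported.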", "units": {"IC50": "nM"}, "values": [{"smiles": "N[C@@]1(CCc2ccccc2)C[C@@H]1c1ccc(F)cc1", "note": "(mixture of isomers)", "IC50": 173}, {"smiles": "CC[C@]1(N)C[C@@H]1c1cccc(Cl)c1", "note": "(racemic)", "IC50": 38}, {"smiles": "N[C@@]1(Cc2ccc3ccccc3c2)C[C@@H]1c1cccc(Cl)c1", "note": "(racemic)", "IC50": 158}, {"smiles": "N[C@@]1(Cc2ccc3ccccc3c2)C[C@@H]1c1ccc(Cl)cc1", "note": "(racemic)", "IC50": 263}, {"smiles": "CC[C@]1(N)C[C@@H]1c1cccc(Br)c1", "note": "(racemic)", "IC50": 31}, {"smiles": "N[C@@]1(c2ccccc2)C[C@@H]1c1ccc(Br)cc1", "note": "(racemic)", "IC50": 47}, {"smiles": "N[C@@]1(Cc2ccc3ccccc3c2)C[C@@H]1c1ccc(F)cc1", "note": "(racemic)", "IC50": 642}, {"smiles": "N[C@@]1(Cc2ccc3ccccc3c2)C[C@@H]1c1ccc(Br)cc1", "note": "(mixture of isomers)", "IC50": 279}, {"smiles": "N[C@@]1(Cc2ccccc2)C[C@@H]1c1ccc(F)cc1", "note": "(mixture of isomers)", "IC50": 1050}, {"smiles": "CC[C@]1(N)C[C@@H]1c1ccc(OC(F)(F)F)cc1", "note": "(racemic)", "IC50": 1160}, {"smiles": "N[C@@]1(Cc2ccccc2)C[C@@H]1c1ccc(Br)cc1", "note": "(racemic)", "IC50": 187}, {"smiles": "CC[C@]1(N)C[C@@H]1c1cccc(C(F)(F)F)c1", "note": "(racemic)", "IC50": 118}, {"smiles": "N[C@@]1(CCc2ccccc2)C[C@@H]1c1ccc(Br)cc1", "note": "(racemic)", "IC50": 101}, {"smiles": "N[C@@]1(CCc2ccccc2)C[C@@H]1c1cccc(Br)c1", "note": "(mixture of isomers)", "IC50": 94}, {"smiles": "CC[C@]1(N)C[C@@H]1c1cccc(OC)c1", "note": "(mixture of isomers)", "IC50": 123}, {"smiles": "N[C@@]1(Cc2ccccc2)C[C@@H]1c1ccc(Cl)cc1", "note": "(mixture of isomers)", "IC50": 230}, {"smiles": "N[C@@]1(Cc2ccc3ccccc3c2)C[C@@H]1c1cccc(Br)c1", "note": "(racemic)", "IC50": 251}, {"smiles": "N[C@@]1(CCc2ccccc2)C[C@@H]1c1ccc(Cl)cc1", "note": "(racemic)", "IC50": 96}, {"smiles": "CC[C@]1(N)C[C@@H]1c1ccccc1F", "note": "(racemic)", "IC50": 352}, {"smiles": "CC[C@]1(N)C[C@@H]1c1ccc(Cl)cc1", "note": "(mixture of isomers)", "IC50": 178}, {"smiles": "CC[C@]1(N)C[C@@H]1c1ccccc1Br", "note": "(mixture of isomers)", "IC50": 350}, {"smiles": "CC[C@]1(N)C[C@@H]1c1ccc(C(F)(F)F)cc1", "note": "(racemic)", "IC50": 248}, {"smiles": "CC[C@]1(N)C[C@@H]1c1ccccc1Cl", "note": "(racemic)", "IC50": 258}, {"smiles": "CC[C@]1(N)C[C@@H]1c1cccc(F)c1", "note": "(mixture of isomers)", "IC50": 79}, {"smiles": "N[C@@]1(c2ccccc2)C[C@@H]1c1ccc(Cl)cc1", "note": "(mixture of isomers)", "IC50": 554}, {"smiles": "CC[C@]1(N)C[C@@H]1c1ccc(F)cc1", "note": "(mixture of isomers)", "IC50": 1020}, {"smiles": "CC[C@]1(N)C[C@@H]1c1ccc(Br)c(F)c1", "note": "(racemic)", "IC50": 35}, {"smiles": "CC[C@]1(N)C[C@@H]1c1ccc(Br)cc1", "note": "(mixture of isomers)", "IC50": 121}]}, {"molecular_target": "LSD1/CoREST complex (Homo sapiens) (UniProt O60341+Q9UKL0)", "sequence (Q9UKL0 whole entry, looked up, other chains not shown)": "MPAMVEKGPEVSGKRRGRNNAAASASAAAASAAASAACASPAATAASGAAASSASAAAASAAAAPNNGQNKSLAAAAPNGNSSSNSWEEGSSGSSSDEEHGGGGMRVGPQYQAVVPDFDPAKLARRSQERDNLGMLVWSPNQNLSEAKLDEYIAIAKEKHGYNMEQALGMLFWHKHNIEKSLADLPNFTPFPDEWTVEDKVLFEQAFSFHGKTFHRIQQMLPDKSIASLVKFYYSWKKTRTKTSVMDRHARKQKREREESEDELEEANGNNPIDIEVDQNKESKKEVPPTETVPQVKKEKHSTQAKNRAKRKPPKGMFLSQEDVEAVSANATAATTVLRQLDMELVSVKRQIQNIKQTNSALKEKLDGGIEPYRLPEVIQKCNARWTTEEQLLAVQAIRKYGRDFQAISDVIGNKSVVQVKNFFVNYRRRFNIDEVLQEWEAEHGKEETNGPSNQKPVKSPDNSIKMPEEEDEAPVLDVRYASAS", "assay": "Inhibition of human recombinant KDM1A/CoREST complex expressed in Escherichia coli using mono-methylated H3-K4 peptide containing 21 amino acids as substrate up to 100 uM preincubated for 15 mins followed by substrate addition measured for 12 mins by fluorescence assay", "outline": "as §1", "values": [{"smiles": "O=C1COC[C@]2(C[C@H]2c2ccccc2)N1", "inhibition": "inactive"}, {"smiles": "O=C1NCCN[C@]12C[C@@H]2c1ccccc1", "inhibition": "inactive"}]}]}
